The structures appear in SMILES notation.

Consider 3 molecules from ChEMBL document CHEMBL3627702, “Navigating CYP1A Induction and Arylhydrocarbon Receptor Agonism in Drug Discovery. A Case History with S1P1 Agonists” (J Med Chem, 2015).

Series [1] is described as follows: Cmax in Sprague-Dawley rat at 24 mg/kg, po QD measured on day 4. It counts as ADME, organism-based. Set-up: dose 24 mg/kg, route oral. As to conditions: in vivo. In short, it runs like this:
(§1)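 Male CD rats (226−325 g), n = 3, given the compound once daily by oral gavage for 4 days. Vehicle was 1% (w/v) methylcellulose aq suspension at 3−6 mg/mL, dosed at 5 mL/kg (target 15−30 mg/kg). Tail vein blood was taken on days 1 and 4 up to 24 h postdose. Blood was diluted 1:1 with water, extracted by acetonitrile protein precipitation and analysed by LC−MS/MS against calibration standards in diluted blood.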

Series [2] can be described thus: AUC in Sprague-Dawley rat at 24 mg/kg, po QD measured on day 4. It counts as ADME, organism-based. As to conditions: in vivo. Summed up: as §1
In series [3] the test system is CYP1A1. Kind of series: Induction of CYP1A1 mRNA expression in Sprague-Dawley rat hepatic microsomes at 24 mg/kg, po QD for 4 days relative to control. The class given is ADME, organism-based, Liver. Conditions: read-out: FC. In short, it runs like this:
(§2)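 Male CD rats (226–325 g, n = 3) were dosed by oral gavage once daily for 4 days as a 1% w/v aqueous methylcellulose suspension (3–6 mg/mL, 5 mL/kg). At the end of the study, a left lateral liver lobe section was placed in RNALater and homogenised in TRIzol. RNA was purified, DNase-treated and converted to cDNA, and Cyp1a1 was read on low-density TaqMan arrays.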

The subject of series [4] is CYP1A2. The experiment in a line: Induction of CYP1A2 mRNA expression in Sprague-Dawley rat hepatic microsomes at 24 mg/kg, po QD for 4 days relative to control. The class given is ADME, organism-based, Liver. As to conditions: read-out: FC.
Series [5] is described as follows: Cmax in Sprague-Dawley rat at 24 mg/kg, po QD measured on day 1. The class given is ADME, organism-based. Set-up: dose 24 mg/kg, route oral. Conditions: in vivo. Summed up: as §1
The nature of series [6]: AUC in Sprague-Dawley rat at 24 mg/kg, po QD measured on day 1. It counts as ADME, organism-based. Conditions: in vivo. Summed up:
as §1

The nature of series [7]: Blood clearance in CD rat at 1 mg/kg, iv. The class given is ADME, organism-based. Summed up:
(§3)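 Male CD rats carried femoral vein (dosing) and jugular vein (sampling) cannulae and recovered at least 2 days. They received a 1 h iv infusion at 5 mL kg−1 h−1, target 1 mg/kg, at 0.2 mg/mL in DMSO/10% Kleptose in saline (≤5%:≥95%). pH was adjusted to 8.0 if needed and the solution filtered. Definitive studies used n = 3 in crossover; others used single animals.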

Series [8] is described as follows: Oral bioavailability in CD rat at 3 mg/kg. The class given is ADME, organism-based. Conditions: in vivo. In short, it runs like this: (§4)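 Male CD rats cannulated in the femoral and jugular veins, n = 3, crossover design. Day 1: 1 h iv infusion at 1 mg/kg (0.2 mg/mL in ≤5% DMSO/≥95% 10% Kleptose in saline, 5 mL/kg/h). Day 2: oral gavage at 3 mg/kg (0.6 mg/mL in 1% methylcellulose, 5 mL/kg). Blood assayed by LC–MS/MS after acetonitrile precipitation.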

For series [9], the system named is Rattus norvegicus. The experiment in a line: Dose normalized AUC in Sprague-Dawley rat at 24 mg/kg, po QD measured on day 4. It counts as ADME, organism-based. As to conditions: in vivo. Summed up: as §1
In series [10] the test system is Rattus norvegicus. Kind of series: Dose normalized AUC in Sprague-Dawley rat at 24 mg/kg, po QD measured on day 1. Conditions: in vivo. The class given is ADME, organism-based. Summed up:
as §1

Series [11] can be described thus: Lipophilicity, log D of the compound at pH 7.4. The class given is physicochemical. As to conditions: buffer.
Series [12] in a line: Half life in CD rat at 1 mg/kg, iv. The class given is ADME, organism-based. Conditions: in vivo. Summed up:
as §3

Series [13] in a line: Dissociation constant, pKa of the compound. The class given is physicochemical.
Series [14] is described as follows: Volume of distribution at steady state in CD rat at 1 mg/kg, iv. It counts as ADME, organism-based. As to conditions: in vivo, read-out: Vdss. Summed up: as §4
In series [15] the test system is CYP1A2. Kind of series: Induction of CYP1A2 mRNA expression in Sprague-Dawley rat hepatic microsomes at 15 mg/kg, po QD for 4 days relative to control. It counts as ADME, organism-based, Liver. As to conditions: read-out: FC.
A short description of series [16]: Cmax in Sprague-Dawley rat at 15 mg/kg, po QD measured on day 4. Conditions: in vivo. The class given is ADME, organism-based. The arrangement: dose 15 mg/kg, route oral. Summed up:
as §1

Series [17] can be described thus: AUC in Sprague-Dawley rat at 15 mg/kg, po QD measured on day 4. Conditions: in vivo. The class given is ADME, organism-based. In short, it runs like this: as §1
Series [18] relates to Rattus norvegicus. The experiment in a line: Dose normalized AUC in Sprague-Dawley rat at 15 mg/kg, po QD measured on day 4. The class given is ADME, organism-based. Conditions: in vivo. In short, it runs like this:
as §1

A short description of series [19]: Cmax in Sprague-Dawley rat at 15 mg/kg, po QD measured on day 1. The class given is ADME, organism-based. The arrangement: dose 15 mg/kg, route oral. Conditions: in vivo. Summed up:
as §1

The nature of series [20]: AUC in Sprague-Dawley rat at 15 mg/kg, po QD measured on day 1. Conditions: in vivo. It counts as ADME, organism-based. Summed up:
as §1

For series [21], the system named is Rattus norvegicus. Kind of series: Dose normalized AUC in Sprague-Dawley rat at 15 mg/kg, po QD measured on day 1. The class given is ADME, organism-based. As to conditions: in vivo. Summed up:
as §1

Series [22] deals with CYP1A1. Kind of series: Induction of CYP1A1 mRNA expression in Sprague-Dawley rat hepatic microsomes at 15 mg/kg, po QD for 4 days relative to control. It counts as ADME, organism-based, Liver. As to conditions: read-out: FC. In short, it runs like this:
as §2

The nature of series [23]: Cmax in Sprague-Dawley rat at 19 mg/kg, po QD measured on day 1. The class given is ADME, organism-based. The arrangement: dose 19 mg/kg, route oral. Conditions: in vivo. Summed up:
as §1

Series [24] in a line: Cmax in Sprague-Dawley rat at 19 mg/kg, po QD measured on day 4. It counts as ADME, organism-based. Set-up: dose 19 mg/kg, route oral. As to conditions: in vivo. In short, it runs like this:
as §1

Series [25] concerns CYP1A1. The experiment in a line: Induction of CYP1A1 mRNA expression in Sprague-Dawley rat hepatic microsomes at 19 mg/kg, po QD for 4 days relative to control. The class given is ADME, organism-based, Liver. Conditions: read-out: FC. In short, it runs like this: as §2
A short description of series [26]: AUC in Sprague-Dawley rat at 19 mg/kg, po QD measured on day 1. It counts as ADME, organism-based. Conditions: in vivo. Summed up: as §1
Series [27] concerns Rattus norvegicus. Kind of series: Dose normalized AUC in Sprague-Dawley rat at 19 mg/kg, po QD measured on day 4. It counts as ADME, organism-based. As to conditions: in vivo. In short, it runs like this: as §1
Series [28] in a line: AUC in Sprague-Dawley rat at 19 mg/kg, po QD measured on day 4. Conditions: in vivo. It counts as ADME, organism-based. In short, it runs like this: as §1
The subject of series [29] is CYP1A2. The experiment in a line: Induction of CYP1A2 mRNA expression in Sprague-Dawley rat hepatic microsomes at 19 mg/kg, po QD for 4 days relative to control. The class given is ADME, organism-based, Liver. As to conditions: read-out: FC.
Series [30] concerns Rattus norvegicus. Kind of series: Dose normalized AUC in Sprague-Dawley rat at 19 mg/kg, po QD measured on day 1. The class given is ADME, organism-based. As to conditions: in vivo. Summed up:
as §1

In general, Cmax refers to the maximum level reached in the sampled fluid or tissue. What is called AUC is concentration integrated over time. A lower AUC goes with less exposure. In general, clearance refers to a measure of how efficiently the substance is removed, as volume per time. Low readings indicate a low capacity for elimination, high ones a high capacity for elimination. By bioavailability is commonly meant the share of a dose that reaches the circulation, judged against a reference dose that is usually intravenous. Low readings indicate poor availability, high ones good availability. As usually defined, the logD is the decadic logarithm of the distribution of all forms, ionised or not, between an organic phase and buffer at a given pH. What is called half-life is the time needed for the level to fall by half in the phase considered. The pKa is the negative logarithm of the acid dissociation constant. Read a low pKa as a group that gives up its proton readily. For `CC(C)Nc1ncc(-c2nc(-c3ccc4c(c3)CCN(C(CO)CO)CC4)no2)cc1C#N`, the Cmax in series [1] worked out at 1220 ng/mL; in series [5], 1010 ng/mL. Further, the AUC turned out to be 21300 ng·h/mL in [2] and 15300 ng·h/mL in [6]. Also, the fold induction at 96 h in the series on CYP1A1 [3] came to 100; in the series on CYP1A2 [4], 2. In addition, the clearance in series [7] worked out at 22 mL/min/kg. The bioavailability in series [8] is 67%. For the same molecule, the AUC/dose worked out at 55 kg·min/L in the series on Rattus norvegicus [9] and 38 kg·min/L in the series with Rattus norvegicus [10]. In [11], the logD was determined as 2.63. Also, the half-life in [12] was 8.1 h. In [13], this molecule yielded a pKa of 8.1. The Vd in [14] was found to be 10.9 L/kg.
Consider `CC(C)Oc1ccc(-c2nc(-c3cccc4c3CCN(C(CO)CO)C4)no2)cc1C#N`, for which the fold induction at 96 h in the series on CYP1A2 [15] stood at 2; in the series with CYP1A1 [22] it was 1.6. Further, the figures for the Cmax in series [16] and in series [19] were 940 ng/mL and 900 ng/mL, respectively. In addition, the results for the exposure (AUC) in series [17] and in [20] were 13900 ng·h/mL and 12100 ng·h/mL, respectively. Also, the AUC/dose in the series with Rattus norvegicus [18] was determined as 56 kg·min/L; in the series on Rattus norvegicus [21], 48 kg·min/L. The molecule further yielded a pH-dependent lipophilicity (logD) in [11] of 2.58. Besides, the pKa in series [13] came out at 7.3.
`Cc1c(-c2nnc(-c3ccc(OC(C)C)c(C#N)c3)s2)ccc2c1CCN(C(CO)CO)C2`: the Cmax in series [23] was 1750 ng/mL; in [24], 2320 ng/mL. For the same molecule, the fold induction at 96 h with CYP1A1 [25] came to 1.7; with CYP1A2 [29], 1. In series [11], this molecule yielded a logD of 2.33. In addition, the values for the exposure (AUC) in series [26] and in series [28] were 19100 ng·h/mL and 27800 ng·h/mL, respectively. Besides, the AUC/dose with Rattus norvegicus [27] was determined as 89 kg·min/L; in the series with Rattus norvegicus [30], 61 kg·min/L. In [13], this molecule showed a pKa of 7.2.
